Assay results reported in ChEMBL document CHEMBL5696444 (Nat Commun, 2017).

Assays:
[1] = biological target: Dual specificity protein kinase CLK2 (Homo sapiens, UniProt P49760); experiment: Inhibition of N-terminal FLAG-tagged human CLK2 at 123 nM in the presence of ATP by Kinome scan method relative to control; conditions: time > 6.0 hrs
[2] = biological target: Dual specificity mitogen-activated protein kinase kinase 2 (Homo sapiens) (UniProt P36507); experiment: Inhibition of MAP2K2 (unknown origin) at 1000 nM in the presence of ATP by Kinome scan method relative to control
Sequence of Dual specificity mitogen-activated protein kinase kinase 2 (Homo sapiens) (P36507 whole entry): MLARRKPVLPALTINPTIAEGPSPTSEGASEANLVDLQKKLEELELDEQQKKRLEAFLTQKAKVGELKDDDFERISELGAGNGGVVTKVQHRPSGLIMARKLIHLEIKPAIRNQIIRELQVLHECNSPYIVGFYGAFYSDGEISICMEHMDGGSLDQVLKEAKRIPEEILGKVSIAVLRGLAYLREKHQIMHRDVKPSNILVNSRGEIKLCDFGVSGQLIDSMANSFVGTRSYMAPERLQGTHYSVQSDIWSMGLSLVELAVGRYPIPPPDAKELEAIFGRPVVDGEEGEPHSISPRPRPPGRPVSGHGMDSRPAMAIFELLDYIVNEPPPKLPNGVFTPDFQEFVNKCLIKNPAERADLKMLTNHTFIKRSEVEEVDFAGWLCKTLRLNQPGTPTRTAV

HCT-116 [3] = experiment: Induction of cell cycle arrest in human HCT-116 cells assessed as S phase at 5 uM incubated for 6 hrs by flow cytometry analysis (Rvb=39.3%); assay type: functional
[4] = biological target: Aurora kinase B (Homo sapiens) (UniProt Q96GD4); experiment: Inhibition of AURKB (unknown origin) at 100 nM in the presence of ATP by Kinome scan method relative to control
HCT-116 [5] = experiment: Induction of apoptosis in human HCT-116 cells assessed as late apoptosis at 0.1 uM incubated for > 6 hrs by annexin V/PI staining based analysis (Rvb=6.12%); assay type: functional
[6] = biological target: Tyrosine-protein kinase receptor UFO (Homo sapiens) (UniProt P30530); experiment: Inhibition of AXL (unknown origin) at 100 nM in the presence of ATP by Kinome scan method relative to control
[7] = biological target: Serine/threonine-protein kinase Nek2 (Homo sapiens) (UniProt P51955); experiment: Inhibition of NEK2 (unknown origin) at 1000 nM in the presence of ATP by Kinome scan method relative to control
[8] = biological target: Interleukin-1 receptor-associated kinase 4 (Homo sapiens) (UniProt Q9NWZ3); experiment: Inhibition of IRAK4 (unknown origin) at 100 nM in the presence of ATP by Kinome scan method relative to control
HCT-116 [9] = experiment: Induction of cell cycle arrest in human HCT-116 cells assessed as G2/M phase at 1 uM incubated for 24 hrs by flow cytometry analysis (Rvb=17.9%); assay type: functional
HCT-116 [10] = experiment: Induction of cell cycle arrest in human HCT-116 cells assessed as S phase at 5 uM incubated for 24 hrs by flow cytometry analysis (Rvb=46.4%); assay type: functional
[11] = biological target: Tyrosine-protein kinase JAK1 (Homo sapiens) (UniProt P23458); experiment: Inhibition of JAK1 (unknown origin) at 100 nM in the presence of ATP by Kinome scan method relative to control
Sequence of Tyrosine-protein kinase JAK1 (Homo sapiens) (P23458 whole entry): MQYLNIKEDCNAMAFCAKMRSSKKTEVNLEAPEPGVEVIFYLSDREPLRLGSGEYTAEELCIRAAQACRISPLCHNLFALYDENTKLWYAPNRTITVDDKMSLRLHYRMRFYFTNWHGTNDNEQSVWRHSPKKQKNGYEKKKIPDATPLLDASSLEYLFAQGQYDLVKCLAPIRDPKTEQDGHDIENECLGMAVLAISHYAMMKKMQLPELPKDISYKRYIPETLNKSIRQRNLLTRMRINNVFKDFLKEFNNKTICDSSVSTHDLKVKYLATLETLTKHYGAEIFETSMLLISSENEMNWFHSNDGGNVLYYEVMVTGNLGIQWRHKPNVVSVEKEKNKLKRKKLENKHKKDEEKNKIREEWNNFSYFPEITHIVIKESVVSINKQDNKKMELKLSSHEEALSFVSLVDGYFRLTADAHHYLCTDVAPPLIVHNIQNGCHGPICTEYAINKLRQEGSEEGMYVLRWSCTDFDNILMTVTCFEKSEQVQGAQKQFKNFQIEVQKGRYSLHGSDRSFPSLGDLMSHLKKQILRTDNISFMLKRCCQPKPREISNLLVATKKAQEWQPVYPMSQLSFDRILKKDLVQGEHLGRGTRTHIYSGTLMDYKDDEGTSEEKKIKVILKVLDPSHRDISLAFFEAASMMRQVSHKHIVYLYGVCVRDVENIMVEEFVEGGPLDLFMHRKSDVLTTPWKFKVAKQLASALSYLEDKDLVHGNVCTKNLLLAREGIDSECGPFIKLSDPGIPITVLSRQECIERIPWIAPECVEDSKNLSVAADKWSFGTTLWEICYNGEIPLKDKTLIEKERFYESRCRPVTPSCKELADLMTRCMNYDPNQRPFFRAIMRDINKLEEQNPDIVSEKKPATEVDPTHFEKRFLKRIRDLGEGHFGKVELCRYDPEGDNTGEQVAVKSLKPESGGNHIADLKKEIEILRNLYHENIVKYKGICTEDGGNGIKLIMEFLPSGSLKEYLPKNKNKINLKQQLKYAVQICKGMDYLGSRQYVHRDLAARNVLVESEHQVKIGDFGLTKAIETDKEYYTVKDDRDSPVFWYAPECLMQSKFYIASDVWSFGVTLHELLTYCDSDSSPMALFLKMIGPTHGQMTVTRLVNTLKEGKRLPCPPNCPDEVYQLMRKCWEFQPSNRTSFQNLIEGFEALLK

[12] = biological target: Serine/threonine-protein kinase mTOR (Homo sapiens) (UniProt P42345); experiment: Inhibition of FRAP1 (unknown origin) at 1000 nM in the presence of ATP by Kinome scan method relative to control
[13] = biological target: Mitogen-activated protein kinase 8 (Homo sapiens) (UniProt P45983); experiment: Inhibition of MAPK8 (unknown origin) at 100 nM in the presence of ATP by Kinome scan method relative to control
Sequence of Mitogen-activated protein kinase 8 (Homo sapiens) (P45983 whole entry): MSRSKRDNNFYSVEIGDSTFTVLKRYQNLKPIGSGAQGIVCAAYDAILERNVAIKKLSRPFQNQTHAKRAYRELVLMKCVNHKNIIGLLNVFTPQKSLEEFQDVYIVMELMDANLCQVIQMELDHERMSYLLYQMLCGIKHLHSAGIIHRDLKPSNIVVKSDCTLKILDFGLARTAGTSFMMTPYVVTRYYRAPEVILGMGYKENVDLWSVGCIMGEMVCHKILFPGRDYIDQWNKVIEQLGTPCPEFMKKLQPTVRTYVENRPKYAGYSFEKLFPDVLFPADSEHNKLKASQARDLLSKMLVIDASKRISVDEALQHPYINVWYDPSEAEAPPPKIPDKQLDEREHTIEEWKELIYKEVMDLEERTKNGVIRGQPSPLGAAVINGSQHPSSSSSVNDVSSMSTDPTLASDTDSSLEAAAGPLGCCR

HCT-116 [14] = experiment: Induction of apoptosis in human HCT-116 cells assessed as early apoptosis at 10 uM incubated for > 6 hrs by annexin V/PI staining based analysis (Rvb=3.29%); assay type: functional
[15] = biological target: Serine/threonine-protein kinase B-raf (Homo sapiens) (UniProt P15056); experiment: Inhibition of BRAF (unknown origin) at 100 nM in the presence of ATP by Kinome scan method relative to control
[16] = biological target: Dual specificity protein kinase CLK1 (Homo sapiens) (UniProt P49759); experiment: Inhibition of CLK (unknown origin) in human HCT-116 cells assessed as induction in alternative splicing effect in CDC6-RARA level incubated for 6 hrs by RT-PCR analysis; assay type: cell-based; conditions: dose 0.2-5 µM
Sequence of Dual specificity protein kinase CLK1 (Homo sapiens) (P49759 whole entry, looked up, canonical isoform): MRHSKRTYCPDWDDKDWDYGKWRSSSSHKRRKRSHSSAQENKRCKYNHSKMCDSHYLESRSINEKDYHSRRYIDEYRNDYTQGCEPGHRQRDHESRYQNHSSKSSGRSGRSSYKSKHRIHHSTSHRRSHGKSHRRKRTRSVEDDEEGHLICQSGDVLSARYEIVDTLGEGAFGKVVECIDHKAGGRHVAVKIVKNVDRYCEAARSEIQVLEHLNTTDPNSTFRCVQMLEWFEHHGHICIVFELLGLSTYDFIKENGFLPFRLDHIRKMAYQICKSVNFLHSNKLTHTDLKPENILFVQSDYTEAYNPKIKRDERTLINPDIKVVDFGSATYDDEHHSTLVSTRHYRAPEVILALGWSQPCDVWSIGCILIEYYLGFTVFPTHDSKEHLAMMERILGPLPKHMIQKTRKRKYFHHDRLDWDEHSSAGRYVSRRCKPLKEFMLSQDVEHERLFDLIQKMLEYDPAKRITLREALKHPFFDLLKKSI
How it was run: (§1)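 Cells exposed to graded T3 concentrations for 6 h (chosen to avoid cytotoxicity), with a DMSO vehicle control. Total RNA was reverse-transcribed with oligo-dT primers. Targeted splice or conjoined-gene products were quantified by real-time qPCR or by targeted next-generation sequencing. Conjoined-gene isoform expression was normalized to a sequenced housekeeping gene.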

[17] = biological target: Fibroblast growth factor receptor 1 (Homo sapiens) (UniProt P11362); experiment: Inhibition of FGFR1 (unknown origin) at 1000 nM in the presence of ATP by Kinome scan method relative to control
Sequence of Fibroblast growth factor receptor 1 (Homo sapiens) (P11362 22-822 limits assumed): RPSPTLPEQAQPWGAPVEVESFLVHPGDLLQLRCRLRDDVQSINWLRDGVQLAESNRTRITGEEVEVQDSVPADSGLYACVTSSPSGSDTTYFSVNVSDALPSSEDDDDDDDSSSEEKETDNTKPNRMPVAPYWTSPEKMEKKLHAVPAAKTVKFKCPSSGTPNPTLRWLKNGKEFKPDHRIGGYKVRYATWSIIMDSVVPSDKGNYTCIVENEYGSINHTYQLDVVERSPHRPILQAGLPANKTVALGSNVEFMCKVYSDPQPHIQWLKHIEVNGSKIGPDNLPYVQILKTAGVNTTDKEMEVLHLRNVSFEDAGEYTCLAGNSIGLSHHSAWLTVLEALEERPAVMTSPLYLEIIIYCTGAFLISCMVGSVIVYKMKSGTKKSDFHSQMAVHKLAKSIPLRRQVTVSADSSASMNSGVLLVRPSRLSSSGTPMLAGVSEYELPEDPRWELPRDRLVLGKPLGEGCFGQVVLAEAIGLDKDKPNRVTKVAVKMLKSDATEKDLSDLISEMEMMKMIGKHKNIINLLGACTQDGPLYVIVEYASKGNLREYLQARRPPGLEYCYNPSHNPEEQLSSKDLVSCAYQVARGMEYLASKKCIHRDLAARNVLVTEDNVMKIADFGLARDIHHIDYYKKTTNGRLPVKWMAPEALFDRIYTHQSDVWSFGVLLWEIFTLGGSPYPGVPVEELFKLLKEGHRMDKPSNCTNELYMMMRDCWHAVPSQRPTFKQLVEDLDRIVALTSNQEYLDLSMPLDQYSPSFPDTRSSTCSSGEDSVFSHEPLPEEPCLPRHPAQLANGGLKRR

[18] = biological target: Dual specificity tyrosine-phosphorylation-regulated kinase 1B (Homo sapiens, UniProt Q9Y463); experiment: Inhibition of DYRK1B (unknown origin) at 123 nM in the presence of ATP by Kinome scan method relative to control; conditions: time > 6.0 hrs
[19] = biological target: Mitogen-activated protein kinase 1 (Homo sapiens) (UniProt P28482); experiment: Inhibition of MAPK1 (unknown origin) at 100 nM in the presence of ATP by Kinome scan method relative to control
[20] = biological target: Casein kinase I isoform delta (Homo sapiens) (UniProt P48730); experiment: Inhibition of CSNK1D (unknown origin) at 100 nM in the presence of ATP by Kinome scan method relative to control
[21] = biological target: Serine/threonine-protein kinase mTOR (Homo sapiens) (UniProt P42345); experiment: Inhibition of FRAP1 (unknown origin) at 100 nM in the presence of ATP by Kinome scan method relative to control
[22] = biological target: MAP kinase-activated protein kinase 2 (Homo sapiens) (UniProt P49137); experiment: Inhibition of MAPKAPK2 (unknown origin) at 1000 nM in the presence of ATP by Kinome scan method relative to control
[23] = biological target: Cyclin-dependent kinase 5/CDK5 activator 1 (Homo sapiens) (UniProt Q00535+Q15078); experiment: Inhibition of CDK5/p35 (unknown origin) at 1000 nM in the presence of ATP by Kinome scan method relative to control; assay type: protein-complex assay
Sequence of Cyclin-dependent kinase 5/CDK5 activator 1 (Homo sapiens) (Q00535 whole entry): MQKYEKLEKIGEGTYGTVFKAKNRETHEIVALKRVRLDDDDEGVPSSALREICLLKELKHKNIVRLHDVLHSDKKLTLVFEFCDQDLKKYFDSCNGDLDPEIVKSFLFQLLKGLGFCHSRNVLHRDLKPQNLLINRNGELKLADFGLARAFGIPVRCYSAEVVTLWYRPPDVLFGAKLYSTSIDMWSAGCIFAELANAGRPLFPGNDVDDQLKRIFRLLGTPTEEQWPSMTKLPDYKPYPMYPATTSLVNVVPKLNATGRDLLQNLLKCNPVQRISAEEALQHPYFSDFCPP
Sequence of Cyclin-dependent kinase 5/CDK5 activator 1 (Homo sapiens) (Q15078 99-307 partner limits assumed): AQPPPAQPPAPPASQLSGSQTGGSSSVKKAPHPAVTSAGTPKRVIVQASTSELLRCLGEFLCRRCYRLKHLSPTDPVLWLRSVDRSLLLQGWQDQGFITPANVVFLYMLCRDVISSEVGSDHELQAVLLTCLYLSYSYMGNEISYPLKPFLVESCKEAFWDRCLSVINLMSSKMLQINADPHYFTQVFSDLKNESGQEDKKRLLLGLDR

HCT-116 [24] = experiment: Induction of apoptosis in human HCT-116 cells assessed as necrosis cells at 0.1 uM incubated for > 6 hrs by annexin V/PI staining based analysis (Rvb=0.55%); assay type: functional
[25] = biological target: Tyrosine-protein kinase ABL1 (Homo sapiens) (UniProt P00519); experiment: Inhibition of ABL1 (unknown origin) at 100 nM in the presence of ATP by Kinome scan method relative to control
Sequence of Tyrosine-protein kinase ABL1 (Homo sapiens) (P00519 whole entry): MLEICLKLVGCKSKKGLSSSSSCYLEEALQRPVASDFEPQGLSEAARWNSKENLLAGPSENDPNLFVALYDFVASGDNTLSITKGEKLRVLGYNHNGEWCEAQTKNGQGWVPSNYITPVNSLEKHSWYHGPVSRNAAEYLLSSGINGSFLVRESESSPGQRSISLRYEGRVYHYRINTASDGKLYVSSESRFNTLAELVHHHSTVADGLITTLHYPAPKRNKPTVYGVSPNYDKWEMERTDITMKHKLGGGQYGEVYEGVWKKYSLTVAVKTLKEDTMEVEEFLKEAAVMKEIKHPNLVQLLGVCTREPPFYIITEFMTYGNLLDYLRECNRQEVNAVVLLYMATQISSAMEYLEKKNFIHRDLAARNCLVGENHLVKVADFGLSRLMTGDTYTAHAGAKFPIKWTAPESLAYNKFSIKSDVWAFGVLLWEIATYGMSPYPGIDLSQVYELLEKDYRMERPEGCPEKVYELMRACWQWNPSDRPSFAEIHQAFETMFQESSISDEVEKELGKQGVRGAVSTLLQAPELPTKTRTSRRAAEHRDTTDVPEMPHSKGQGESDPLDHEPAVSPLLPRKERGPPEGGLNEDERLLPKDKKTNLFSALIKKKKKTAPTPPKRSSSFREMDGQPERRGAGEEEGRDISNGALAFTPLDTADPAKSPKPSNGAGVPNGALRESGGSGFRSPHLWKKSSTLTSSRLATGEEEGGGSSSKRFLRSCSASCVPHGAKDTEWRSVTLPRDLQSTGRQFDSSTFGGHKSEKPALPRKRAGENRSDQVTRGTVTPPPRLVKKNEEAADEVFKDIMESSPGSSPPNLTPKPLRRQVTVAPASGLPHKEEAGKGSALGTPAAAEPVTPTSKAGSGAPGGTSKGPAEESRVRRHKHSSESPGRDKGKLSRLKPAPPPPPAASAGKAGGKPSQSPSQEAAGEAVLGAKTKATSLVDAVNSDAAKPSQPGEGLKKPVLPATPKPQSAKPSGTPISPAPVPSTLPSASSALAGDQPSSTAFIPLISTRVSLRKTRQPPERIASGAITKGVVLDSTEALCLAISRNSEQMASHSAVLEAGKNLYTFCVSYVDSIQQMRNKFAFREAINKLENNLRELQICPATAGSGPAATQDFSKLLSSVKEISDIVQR

[26] = biological target: Dual specificity mitogen-activated protein kinase kinase 2 (Homo sapiens) (UniProt P36507); experiment: Inhibition of MAP2K2 (unknown origin) at 100 nM in the presence of ATP by Kinome scan method relative to control
[27] = biological target: Serine/threonine-protein kinase Nek1 (Homo sapiens) (UniProt Q96PY6); experiment: Inhibition of NEK1 (unknown origin) at 100 nM in the presence of ATP by Kinome scan method relative to control
HCT-116 [28] = experiment: Induction of cell cycle arrest in human HCT-116 cells assessed as G0/G1 phase at 10 uM incubated for 24 hrs by flow cytometry analysis (Rvb=35.7%); assay type: functional
[29] = biological target: Dual specificity protein kinase CLK1 (Homo sapiens) (UniProt P49759); experiment: Inhibition of CLK (unknown origin) in human HCT-116 cells assessed as induction in alternative splicing effect in MRPS10-GUCA1B level incubated for 6 hrs by RT-PCR analysis; assay type: cell-based; conditions: dose 0.2-5 µM; how it was run: as §1
[30] = biological target: Rho-associated protein kinase 1 (Homo sapiens) (UniProt Q13464); experiment: Inhibition of ROCK1 (unknown origin) at 100 nM in the presence of ATP by Kinome scan method relative to control

inhibition [1]: 92%
inhibition [2]: 14%
inhibition [4]: 7%
inhibition [6]: -10%
inhibition [7]: 24%
inhibition [8]: 25%
inhibition [11]: 11%
inhibition [12]: -9%
inhibition [13]: 5%
inhibition [15]: 9%
inhibition [16]: Dose-Dependent Effect
inhibition [17]: 9%
inhibition [18]: 63%
inhibition [19]: 3%
inhibition [20]: -3%
inhibition [21]: -6%
inhibition [22]: 2%
inhibition [23]: -1%
inhibition [25]: 10%
inhibition [26]: 17%
inhibition [27]: 4%
inhibition [29]: Dose-Dependent Effect
inhibition [30]: 5%
SMILES: CN1CCN(C(=O)C(C)(C)c2ccc(C(=O)Nc3cn4cc(-c5ccncc5)ccc4n3)cc2)CC1 [T3-CLK]
Activity (HCT-116 [3]): 37.4%
Activity (HCT-116 [5]): 8.29%
Activity (HCT-116 [9]): 46%
Activity (HCT-116 [10]): 45.5%
Activity (HCT-116 [14]): 3.7%
Activity (HCT-116 [24]): 0.75%
Activity (HCT-116 [28]): 21.3%
